CHOP inhibitor: blocks CHOP induction under ER stress; 220,000 compounds, 3.8% hits; AID 2732; CHO-K1 CHOP-promoter luciferase, tunicamycin-induced, 15-18 h; inhibition, % at 10 µM;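 active = compounds that reduced the stress-induced luciferase reporter signal by more than about 70% of percent inhibition, limit read from the data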
UPR XBP1 act: activators of adaptive arm of unfolded protein response (XBP1). CHO-XBP1 luciferase reporter, IRE1-XBP1 UPR activation, luminescence; percent of tunicamycin response, DMSO as zero. AID 463104. 330,000 compounds, 0.33% hits. activation, % at 20 µM;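 active = versus positive control, 20 µM dose yields 30% or more activation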
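Assay system: IRE1-XBP1 luciferase reporter CHO line. Input: 1000 cells/well. Buffer or medium: F12 with 10% serum. Doses: 20 µM, 1% DMSO. Times: overnight seeding at 37 °C, 6 h compound treatment at 37 °C. Technique: Steady-Glo luciferase glow luminescence, 10 min after reagent addition.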
UPR CHOP act: apoptotic UPR (CHOP) activation. CHO-CHOP luciferase reporter, luminescence; percent of tunicamycin response over DMSO baseline. activation, % at 10 µM. 330,000 compounds, 0.34% hits;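 active = at 10 µM dose, activation of 40% or more, normalized to positive control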
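measured by = luciferase luminescence | assay system = CHO-CHOP cells, stable luciferase reporter of PERK-eIF2a-CHOP signalling | amount = 500 reporter cells seeded per well | timing = 6 h compound exposure at 37 °C after overnight seeding | controls = positive tunicamycin 10 µg/mL, negative DMSO alone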
TLR4 MyD88 comp: inhibitors of human TLR4-MyD88 binding; AID 861; O00206+Q99836; 200,000 compounds, 0.18% hits; HeLa CL3-4 TLR4/MyD88 BLA complementation, FRET ratio; inhibition, % at 8.4 µM; in the data active = inhibition above about 25%
TLR9-MyD88 block: blocks human TLR9 binding to MyD88; inhibition, % at 4.98 µM; 340,000 compounds, 0.21% hits; CHO BLA complementation TLR9-MyD88, CCF4 FRET ratio;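 active = inhibition above the mean over all tested compounds plus 3 SD, cut at about 21% in these data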
NOD2-RIPK2 inh: NOD2-RIPK2 protein interaction inhibition | O43353 | CHO BLA complementation NOD2-RIPK2, CCF4 ratio | inhibition, % at 4.98 µM | 360,000 compounds, 0.38% hits; in the data active = inhibition above about 21%
CHOP confirm: confirmation of CHOP induction inhibitors; shares compounds with CHOP inhibitor; CHO-CHOP promoter luciferase reporter, tunicamycin-induced, luminescence; inhibition, % at 10 µM; 2,100 compounds, 45% hits;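 active = mean of three repeat readings of reporter signal inhibition above a set limit, cut at about 70% in these data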
UPR CHOP confirm: apoptotic UPR (CHOP) activation, confirmed; shares compounds with UPR CHOP act; CHO-CHOP cells, CHOP-luciferase reporter luminescence; percent of tunicamycin response, DMSO as zero; activation, % at 10 µM; 1,000 compounds, 64% hits; AID 463112; in the data active = activation above about 33%
XBP1 UPR conf: confirmation of adaptive unfolded protein response (XBP1) activators | shares compounds with UPR XBP1 act | CHO-XBP1 IRE1-XBP1 luciferase reporter, luminescence | activation, % at 20 µM | 1,000 compounds, 63% hits;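 active = reporter signal at least 30% of the positive control's activation in two or more of four replicate wells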
TLR9-MyD88 cf: confirmation of human TLR9-MyD88 binding inhibitors. inhibition, % at 4.98 µM. 680 compounds, 51% hits. CHO TLR9/MyD88 BLA complementation, CCF4 FRET ratio. shares compounds with TLR9-MyD88 block. AID 540250;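 active = mean inhibition across three repeats above about 21% taken from the earlier screen, limit read from the data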;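 note: blue over green emission ratio reports constitutive TLR9 MyD88 association via BLA complementation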
BLA counter-1: beta-lactamase reporter inhibition, counter-screen artifact. inhibition, % at 4.98 µM. CHO-BLA cells, CCF4 FRET ratio, BLA reporter. shares compounds with TLR9-MyD88 block. 680 compounds, 7% hits;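 active = mean inhibition above a 50% cutoff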;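 note: counterscreen of TLR9-MyD88 hits on CMV-driven BLA in CHO-K1 cells; higher means less blue over green ratio so more BLA blockade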
TLR9 CHO cytotox: CHO cell toxicity counter-screen for TLR9-MyD88 inhibitors; shares compounds with TLR9-MyD88 block; TLR9-MyD88 CHO cells cytotoxicity, luminescence; inhibition, % at 4.98 µM; 680 compounds, 39% hits; AID 588336; in the data active = inhibition above about 11%
NOD2 RIPK2 conf: confirmation of human NOD2-RIPK2 interaction inhibitors; shares compounds with NOD2-RIPK2 inh; CHO cells, NOD2-RIPK2 BLA complementation, CCF4 FRET; inhibition, % at 4.98 µM; 1,200 compounds, 70% hits;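 active = mean inhibition across replicates above a set limit taken from the earlier primary screen, cut at about 21% in these data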
BLA counter-2: NOD2-RIPK2 counterscreen BLA reporter activity | CHO BLA reporter, CCF4 FRET ratio | inhibition, % at 4.98 µM | 1,200 compounds, 57% hits | shares compounds with NOD2-RIPK2 inh;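 active = mean inhibition above the low-control mean inhibition plus three low-control SD, cut at about 11% in these data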
Hits are given with their value. This is one part of a sample in which hits are shown more often than they occur.

`COc1ccc(C(CC(=O)c2ccccc2)CC(=O)c2ccccc2)cc1` gave CHOP inhibitor inactive, UPR XBP1 act inactive, UPR CHOP act inactive, TLR9-MyD88 block inactive and NOD2-RIPK2 inh inactive.
Screening CC(C)N=c1scc(-c2cccs2)n1/N=C/c1ccc(O)c(O)c1O returned CHOP inhibitor 106, UPR XBP1 act 37, UPR CHOP act 212, TLR4 MyD88 comp inactive, TLR9-MyD88 block inactive, NOD2-RIPK2 inh inactive and UPR CHOP confirm 150.
`CN(Cc1ccc(Cl)cc1)C(C(=O)NC1CCCCC1)c1ccnc2ccccc12` (centres undefined) gave NOD2-RIPK2 inh inactive.
For CC1(C)NC(=O)N(CC(=O)OCC(=O)c2ccc(Br)s2)C1=O the results were UPR XBP1 act inactive, UPR CHOP act inactive, TLR9-MyD88 block inactive and NOD2-RIPK2 inh inactive.
For N#C/C(=C\c1cn[nH]c1-c1ccc(Cl)cc1)C(=O)NC1CC1 the results were CHOP inhibitor inactive, UPR XBP1 act inactive, UPR CHOP act inactive, TLR4 MyD88 comp inactive, TLR9-MyD88 block inactive and NOD2-RIPK2 inh inactive.
For Cc1ccc(-c2[nH]ncc2/C=N/n2c(COc3ccccc3)nc3ccccc3c2=O)cc1 the results were CHOP inhibitor 99.1, UPR XBP1 act 36.8, UPR CHOP act inactive, TLR4 MyD88 comp inactive, TLR9-MyD88 block inactive, NOD2-RIPK2 inh inactive, CHOP confirm 108.0 and XBP1 UPR conf 45.3.
For Cc1cc(N2CCN(c3ccc([N+](=O)[O-])c4cccnc34)CC2)c2ccccc2n1 the results were CHOP inhibitor 104.7, UPR XBP1 act 104.1, UPR CHOP act 42.1, TLR4 MyD88 comp inactive, TLR9-MyD88 block inactive, NOD2-RIPK2 inh inactive, CHOP confirm inactive, UPR CHOP confirm 52.5 and XBP1 UPR conf 62.4.
Screening CSc1cc(-c2ccc(Cl)cc2)n(Cc2ccccc2)c(=O)c1C#N returned CHOP inhibitor 100.9, UPR XBP1 act 32.2, UPR CHOP act 44.5, TLR4 MyD88 comp inactive, TLR9-MyD88 block inactive, NOD2-RIPK2 inh inactive, CHOP confirm inactive, UPR CHOP confirm inactive and XBP1 UPR conf inactive.
`CC1CCc2cc(F)ccc2N1C(=O)CSc1nnc2c(n1)[nH]c1ccc(F)cc12` (centres undefined) gave CHOP inhibitor 100.9, UPR XBP1 act 66.9, UPR CHOP act inactive, TLR4 MyD88 comp inactive, TLR9-MyD88 block inactive, NOD2-RIPK2 inh inactive, CHOP confirm 110.2 and XBP1 UPR conf 50.9.
For COC(=O)c1ccc(NC(C(=O)OC)C(C)C)c([N+](=O)[O-])c1 (centres undefined) the results were CHOP inhibitor inactive, UPR XBP1 act inactive, UPR CHOP act inactive, TLR4 MyD88 comp inactive, TLR9-MyD88 block inactive and NOD2-RIPK2 inh inactive.
`N/C(=N\c1nc2c(c(=O)[nH]1)CCC2)Nc1ccccc1` gave CHOP inhibitor inactive, UPR XBP1 act inactive, UPR CHOP act inactive, TLR4 MyD88 comp inactive, TLR9-MyD88 block inactive and NOD2-RIPK2 inh inactive.
For CN(CC(=O)Nc1ccc(N2CCOCC2)cc1)C(=O)CSc1ccc(F)cc1 the results were UPR XBP1 act inactive, UPR CHOP act inactive, TLR9-MyD88 block inactive and NOD2-RIPK2 inh inactive.
COc1ccc(-c2ccc(C#N)c(SCC(=O)Nc3sc4c(c3C#N)CCC4)n2)cc1OC was read as CHOP inhibitor 101.9, UPR XBP1 act 40.6, UPR CHOP act inactive, TLR4 MyD88 comp inactive, TLR9-MyD88 block inactive, NOD2-RIPK2 inh inactive, CHOP confirm inactive and XBP1 UPR conf 55.8.
For COc1ccc(C)cc1-n1nnnc1SCc1nc2ccccc2s1 the results were CHOP inhibitor inactive, UPR XBP1 act inactive, UPR CHOP act inactive, TLR4 MyD88 comp inactive, TLR9-MyD88 block inactive and NOD2-RIPK2 inh inactive.
Nc1cccc(-c2nc3cc(S(=O)(=O)c4ccc5oc(-c6cccc(N)c6)nc5c4)ccc3o2)c1 was read as CHOP inhibitor inactive, UPR XBP1 act 50, UPR CHOP act 57, TLR4 MyD88 comp inactive, TLR9-MyD88 block inactive, NOD2-RIPK2 inh inactive, UPR CHOP confirm 78 and XBP1 UPR conf 92.
`Cc1ccc2nc(SCC(=O)Nc3cc(C(F)(F)F)ccc3N3CCOCC3)[nH]c2c1` gave UPR XBP1 act 35, UPR CHOP act inactive, TLR4 MyD88 comp inactive, TLR9-MyD88 block inactive, NOD2-RIPK2 inh 34, CHOP confirm inactive, XBP1 UPR conf 40, NOD2 RIPK2 conf inactive and BLA counter-2 inactive.
Screening O=C(COC(=O)CNS(=O)(=O)c1cccc(Br)c1)Nc1ccccc1Sc1ccccc1 returned CHOP inhibitor 96, UPR XBP1 act inactive, UPR CHOP act inactive, TLR4 MyD88 comp inactive, TLR9-MyD88 block inactive, NOD2-RIPK2 inh inactive and CHOP confirm inactive.
CCOc1cc(/C=C/C(=O)OCC(=O)NC2CCS(=O)(=O)C2)ccc1OCc1ccccc1 (centres undefined) was read as CHOP inhibitor inactive, UPR XBP1 act inactive, UPR CHOP act inactive, TLR4 MyD88 comp inactive, TLR9-MyD88 block inactive and NOD2-RIPK2 inh inactive.
CC(=O)Nc1ccc(CN(C)c2c(C)nc3ccc(C(=O)NC4CCN(Cc5ccccc5)CC4)cn23)cc1 was read as NOD2-RIPK2 inh inactive.

Screening data deposited in PubChem by several laboratories.
